{"data": "Results of several laboratories", "KIT V559D/V654A": "Mast/stem cell growth factor receptor Kit (KIT, Homo sapiens, UniProt P10721, V559D/V654A)", "KIT D816H": "Mast/stem cell growth factor receptor Kit (KIT, Homo sapiens, UniProt P10721, D816H)", "KIT": "Mast/stem cell growth factor receptor Kit (KIT, Homo sapiens, UniProt P10721)", "KIT D816V": "Mast/stem cell growth factor receptor Kit (KIT, Homo sapiens, UniProt P10721, D816V)", "KIT V559D": "Mast/stem cell growth factor receptor Kit (KIT, Homo sapiens, UniProt P10721, V559D)", "KIT autoinhibited": "Mast/stem cell growth factor receptor Kit, autoinhibited (KIT, Homo sapiens, UniProt P10721)", "KIT T670I/V559D": "Mast/stem cell growth factor receptor Kit (KIT, Homo sapiens, UniProt P10721, T670I/V559D)", "KIT L576P": "Mast/stem cell growth factor receptor Kit (KIT, Homo sapiens, UniProt P10721, L576P)", "KIT A829P": "Mast/stem cell growth factor receptor Kit (KIT, Homo sapiens, UniProt P10721, A829P)", "note": "Each line is one published result; the experiments were not run side by side."}
{"SMILES": "COc1cnc(Nc2cccc(S(N)(=O)=O)c2)nc1N1CCN(c2ccccc2)CC1", "target": "KIT V559D/V654A", "effect on": "binding", "method": "competition with immobilised ligand", "concentration": "1 µM", "remaining binding": "97%"}
{"SMILES": "O=C(O)[C@H]1[C@H](Cn2nnc3ccccc3c2=O)CC[C@@H]1C(=O)c1ccc(OCCC2CCOCC2)cc1", "target": "KIT D816H", "effect on": "cell-free assay", "method": "competition with immobilised ligand", "concentration": "1 µM", "remaining binding": "80%"}
{"SMILES": "CN(C)c1nccc(-c2cnc3ncccn23)n1", "target": "KIT V559D/V654A", "effect on": "binding", "concentration": "1 µM", "remaining binding": "100%"}
{"SMILES": "CC(C)(C)c1ccc(-c2nc(CBr)nn2-c2cccc(O)c2)cc1", "target": "KIT", "effect on": "cell-free assay", "method": "competition with immobilised ligand", "concentration": "10 µM", "remaining binding": "97%"}
{"SMILES": "CCCOc1ccc([C@H]2[C@H](C(=O)O)[C@@H](c3ccc4c(c3)OCO4)CN2CC(=O)Nc2c(CC)cccc2CC)cc1", "target": "KIT V559D/V654A", "effect on": "cell-free assay", "method": "competition with immobilised ligand", "concentration": "1 µM", "remaining binding": "98%"}
{"SMILES": "C=CC(=O)N1CCC(C(=O)NCC(=O)N2CCN(c3nc(-c4cnc(N)nc4C(F)F)nc(N4CCOCC4)n3)CC2)CC1", "target": "KIT", "effect on": "binding", "method": "competition with immobilised ligand", "concentration": "1 µM", "remaining binding": "93%"}
{"SMILES": "O=C(NCCCN1CCOCC1)c1ccc(Nc2ncc(Cl)c(-c3ccc(Cl)s3)n2)cc1", "target": "KIT D816V", "effect on": "binding", "method": "competition with immobilised ligand", "concentration": "1 µM", "remaining binding": "26%"}
{"SMILES": "CC1CCCN1c1nccc(-c2cnn3ncccc23)n1 (stereo not shown)", "target": "KIT V559D", "effect on": "binding", "concentration": "1 µM", "remaining binding": "100%"}
{"SMILES": "Cc1cnc(Nc2ccc(C(=O)N3CCC(N4CCCC4)CC3)cc2)nc1-c1cc2ccccc2s1", "target": "KIT V559D", "effect on": "binding", "method": "competition with immobilised ligand", "concentration": "1 µM", "remaining binding": "0.6%"}
{"SMILES": "Nc1ncc2c(n1)-c1c([nH]c3ccc(C#CC4CC4)cc13)CCCC2", "target": "KIT V559D/V654A", "effect on": "binding", "method": "competition with immobilised ligand", "concentration": "1 µM", "remaining binding": "100%"}
{"SMILES": "N[C@H]1CCN(c2nccc(-c3cnn4ncccc34)n2)C1", "target": "KIT autoinhibited", "effect on": "binding", "concentration": "1 µM", "remaining binding": "0%"}
{"SMILES": "O=C(c1ccc(Nc2ncc(Cl)c(-c3cc4ccccc4s3)n2)cc1)N1CCC(N2CCCC2)CC1", "target": "KIT T670I/V559D", "effect on": "binding", "method": "competition with immobilised ligand", "concentration": "1 µM", "remaining binding": "17%"}
{"SMILES": "C[C@H]1CCN(c2nccc(-c3cnn4ncccc34)n2)C1", "target": "KIT T670I/V559D", "effect on": "binding", "concentration": "1 µM", "remaining binding": "98%"}
{"SMILES": "COc1ncc2cc3ccccc3nc2c1C#N", "target": "KIT L576P", "effect on": "cell-free assay", "method": "competition with immobilised ligand", "concentration": "5 µM", "remaining binding": "100%"}
{"SMILES": "O=C(c1ccc(Nc2ncc(Cl)c(-c3ccc(Cl)s3)n2)cc1)N1CCC(N2CCCC2)CC1", "target": "KIT D816H", "effect on": "binding", "method": "competition with immobilised ligand", "concentration": "1 µM", "remaining binding": "7.7%"}
{"SMILES": "N#Cc1ccccc1CSc1nnc2c(n1)[nH]c1ccccc12", "target": "KIT D816V", "effect on": "binding", "method": "competition with immobilised ligand", "concentration": "10 µM", "remaining binding": "75%"}
{"SMILES": "O=C(Nc1c[nH]nc1C(=O)NC1CCNCC1)c1cc(F)cc(F)c1", "target": "KIT D816H", "effect on": "binding", "method": "competition with immobilised ligand", "concentration": "1 µM", "remaining binding": "100%"}
{"SMILES": "N#CC1(c2ccccn2)CCN(Cc2cc(C(=O)N3CCCC3)c(=O)n3ccccc23)CC1", "target": "KIT A829P", "effect on": "cell-free assay", "method": "competition with immobilised ligand", "concentration": "1 µM", "remaining binding": "50%"}
{"SMILES": "O=C(NCCCN1CCOCC1)c1ccc(Nc2nccc(-c3cc4ccccc4s3)n2)cc1", "target": "KIT V559D", "effect on": "binding", "method": "competition with immobilised ligand", "concentration": "1 µM", "remaining binding": "26%"}
{"SMILES": "CN1CCN(c2ccc(Nc3nccc(-c4cccc([N+](=O)[O-])c4)n3)cc2C(F)(F)F)CC1", "target": "KIT V559D", "effect on": "binding", "concentration": "10 µM", "remaining binding": "0%"}
{"SMILES": "Cc1cnn2ncc(-c3ccnc(N(C)C)n3)c2c1", "target": "KIT T670I/V559D", "effect on": "binding", "concentration": "1 µM", "remaining binding": "100%"}
{"SMILES": "O=C(NCC1CCOCC1)c1n[nH]cc1NC(=O)c1c(F)cccc1F", "target": "KIT D816V", "effect on": "binding", "method": "competition with immobilised ligand", "concentration": "1 µM", "remaining binding": "100%"}
{"SMILES": "Cc1nc(Cc2cccc(C(F)(F)F)c2)sc1-c1ccc(C(N)=O)nc1", "target": "KIT D816V", "effect on": "cell-free assay", "method": "competition with immobilised ligand", "concentration": "1 µM", "remaining binding": "81%"}
{"SMILES": "CN1CCN(c2ccc(Nc3nccc(-c4ccccc4)n3)cc2C(F)(F)F)CC1", "target": "KIT D816H", "effect on": "binding", "concentration": "10 µM", "remaining binding": "17%"}
{"SMILES": "O=C(c1ccc(Nc2nccc(-c3cc4ccccc4s3)n2)cc1)N1CCC(N2CCCC2)CC1", "target": "KIT V559D", "effect on": "binding", "method": "competition with immobilised ligand", "concentration": "1 µM", "remaining binding": "18%"}
{"SMILES": "COc1ccnn2ncc(-c3ccnc(N(C)C)n3)c12", "target": "KIT", "effect on": "binding", "concentration": "1 µM", "remaining binding": "100%"}
{"SMILES": "NS(=O)(=O)c1cc(NC(=O)C2(c3ccccc3Cl)CC2)ccc1Oc1cccc(Cl)c1", "target": "KIT T670I/V559D", "effect on": "cell-free assay", "method": "competition with immobilised ligand", "concentration": "1 µM", "remaining binding": "85%"}
{"SMILES": "C[C@@H](c1ccc(-n2cnc3c(N)ncnc32)cc1)N1CCc2nn(C)c(Cc3ccccc3)c2C1=O", "target": "KIT D816H", "effect on": "binding", "method": "competition with immobilised ligand", "concentration": "0.1 µM", "remaining binding": "64%"}
{"SMILES": "c1cncc(-c2cccc(Nc3nccc(NC4CCCCC4)n3)c2)c1", "target": "KIT D816V", "effect on": "binding", "method": "competition with immobilised ligand", "concentration": "10 µM", "remaining binding": "0.75%"}
{"SMILES": "CCC(=O)N[C@@H]1CC[C@H](C(=O)N(C)c2ccc(-c3nc4ccccc4o3)cc2)C1", "target": "KIT autoinhibited", "effect on": "cell-free assay", "method": "competition with immobilised ligand", "concentration": "1 µM", "remaining binding": "93%"}
{"SMILES": "CN(CCCC(F)(F)F)c1nccc(-c2cnn3ncccc23)n1", "target": "KIT autoinhibited", "effect on": "binding", "concentration": "1 µM", "remaining binding": "100%"}
{"SMILES": "COc1ccc2c(c1)O[C@@H](c1ccc(OC)c(OC)c1)C[C@H]2NC(=O)C1(c2ccc3c(c2)OC(F)(F)O3)CC1", "target": "KIT L576P", "effect on": "cell-free assay", "method": "competition with immobilised ligand", "concentration": "1 µM", "remaining binding": "92%"}
{"SMILES": "CNC(=O)[C@@H]1CC[C@@H](n2c(-c3ccc4cnccc4c3)nc3ccc(C(=O)NCc4cccc(C(N)=O)c4)cc32)C1", "target": "KIT autoinhibited", "effect on": "binding", "method": "competition with immobilised ligand", "concentration": "1 µM", "remaining binding": "100%"}
{"SMILES": "CCN1CCN(Cc2ccc(C(=O)Nc3ccc(C)c(Oc4ccc5c(c4)CC(=O)N5)c3)cc2C(F)(F)F)CC1", "target": "KIT T670I/V559D", "effect on": "binding", "method": "competition with immobilised ligand", "concentration": "1 µM", "remaining binding": "58%"}
{"SMILES": "O=C(Nc1cccnn1)N1CCC(=Cc2cccc(Oc3ccc(C(F)(F)F)cn3)c2)CC1", "target": "KIT A829P", "effect on": "cell-free assay", "method": "competition with immobilised ligand", "concentration": "1 µM", "remaining binding": "96%"}
{"SMILES": "CN(c1nccc(-c2cnn3ncccc23)n1)C1CC1", "target": "KIT A829P", "effect on": "binding", "concentration": "1 µM", "remaining binding": "88%"}
{"SMILES": "COc1cnc(Nc2cccc(S(N)(=O)=O)c2)nc1N1CCN(c2ccccc2)C(=O)C1", "target": "KIT D816H", "effect on": "binding", "method": "competition with immobilised ligand", "concentration": "1 µM", "remaining binding": "55%"}
